From ChEMBL document CHEMBL2321740, “Arylazanylpyrazolone derivatives as inhibitors of mutant superoxide dismutase 1 dependent protein aggregation for the treatment of amyotrophic lateral sclerosis” (J Med Chem, 2013)
pEC50: −log10 of the molar value. Calls of active or inactive are those of the source. No cut-off for these calls is given here.

Legend:
[1] = Inhibition of SOD1 mutant (unknown origin); set-up: species or system Homo sapiens
[2] = system: PC-12; test: Inhibition of SOD1 mutant -induced cytotoxicity in rat PC12 cells after 24 hrs by fluorescence assay in presence of proteosome inhibitor MG132; type: cell-based
Procedure, shortened: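 PC12 cells expressing G93A SOD1 seeded at 15000 cells/well, held 24 h, then given compound in 12-point dose-response, top concentration 32 μM, halved at each step. After 24 h with compound, MG132 added (final 100 nM). Viability read 48 h later: cells washed twice with PBS, Calcein-AM 1 μM final for 20 min at room temperature, fluorescence intensity measured.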

[3] = Inhibition of SOD1 mutant -induced cytotoxicity in cortical neurons after 24 hrs by fluorescence assay in presence of proteosome inhibitor MG132
[4] = system: Liver; test: Half life in mouse liver microsomes in absence of NADPH; type: ADME, Microsome
[5] = system: Caco-2; test: Apparent permeability of the compound from apical to basolateral side in human Caco2 cells; type: ADME, cell-based
[6] = system: Caco-2; test: Efflux ratio of permeability from basolateral to apical side over apical to basolateral side in human Caco2 cells; type: ADME, cell-based
[7] = system: Liver microsomes; test: Half life in human liver microsomes in presence of NADPH; type: ADME, Microsome
[8] = system: Caco-2; test: Apparent permeability of the compound from basolateral to apical side in human Caco2 cells; type: ADME, cell-based
[9] = Aqueous solubility of the compound; type: physicochemical; conditions: buffer
[10] = system: Liver; test: (§1) Half life in mouse liver microsomes in presence of NADPH; type: ADME, Microsome; conditions: microsomes
[11] = system: Liver microsomes; test: Half life in human liver microsomes in absence of NADPH; type: ADME, Microsome
[12] = as §1; type: ADME, Microsome; conditions: liver microsomes
[13] = Inhibition of SOD1 mutant -induced cytotoxicity in assessed as recovery of neuronal activity at 10 uM after 24 hrs by fluorescence assay in presence of proteosome inhibitor MG132 relative to control; set-up: scale not given: the % may be the effect or the level left

| Compound | pEC50 [1] | further results |
| --- | --- | --- |
| Cn1[nH]c(COc2cc(Cl)cc(Cl)c2)cc1=O | 6.17 |  |
| O=c1cc(CN(c2cc(Cl)cc(Cl)c2)C2CC2)[nH][nH]1 | 6.28 |  |
| CN(Cc1cc(=O)[nH]n1C)c1cc(Cl)cc(Cl)c1 | < 4.49 |  |
| CN(Cc1cc(=O)[nH][nH]1)c1ccc2ccccc2c1 | 6.08 |  |
| CN(Cc1cc(=O)[nH][nH]1)c1cccc(Br)c1 | 6.12 |  |
| CN(Cc1cc(=O)n(C)[nH]1)c1cc(Cl)cc(Cl)c1 | 6.12 |  |
| CN(Cc1cc(=O)[nH][nH]1)c1ccc(F)cc1 | 5.85 |  |
| O=c1[nH][nH]c2c1CCN(c1cc(Cl)cc(Cl)c1)C2 | 6.19 |  |
| C#CCN(Cc1cc(=O)[nH][nH]1)c1cc(Cl)cc(Cl)c1 | 5.99 |  |
| CN(Cc1cc(=O)[nH][nH]1)c1ccc(Cl)cc1 | 6.08 |  |
| O=c1cc(CN2CCCc3ccccc32)[nH][nH]1 | 6.10 |  |
| O=c1cc(CN(Cc2ccccc2)c2cc(Cl)cc(Cl)c2)[nH][nH]1 | 6.16 |  |
| O=c1[nH][nH]c2c1CN(c1cc(Cl)cc(Cl)c1)CC2 | 5.84 | Activity [2]: Active; Activity [3]: inactive |
| CC(C)(C)N(Cc1cc(=O)[nH][nH]1)c1cc(Cl)cc(Cl)c1 | 5.90 |  |
| O=c1cc(CNc2cc(Cl)cc(Cl)c2)[nH][nH]1 | 6.11 | t1/2 [4]: 100 min; Papp [5]: 0.6 ×10⁻⁶ cm/s; Ratio [6]: 47.1; t1/2 [7]: 95 min; Papp [8]: 28.1 ×10⁻⁶ cm/s; solubility [9]: >= 150 uM; t1/2 [10]: 30 min; t1/2 [11]: > 180 min |
| CN(CCc1cc(=O)[nH][nH]1)c1cc(Cl)cc(Cl)c1 | 5.92 |  |
| CC(C)N(Cc1cc(=O)[nH][nH]1)c1cc(Cl)cc(Cl)c1 | 6.21 |  |
| CN(Cc1cc(=O)[nH][nH]1)c1ccc(C#N)cc1 | 5.90 |  |

| Compound | pEC50 [1] | further results |
| --- | --- | --- |
| COc1cccc(N(C)Cc2cc(=O)[nH][nH]2)c1 | 6.09 |  |
| CN(Cc1cc(=O)[nH][nH]1)c1cccc2ccccc12 | 6.51 |  |
| CN(CCCc1cc(=O)[nH][nH]1)c1cc(Cl)cc(Cl)c1 | 5.84 | Activity [2]: Active; Activity [3]: inactive |
| Cc1c(CN(C)c2cc(Cl)cc(Cl)c2)n(C)n(C)c1=O | < 4.49 |  |
| CN(Cc1cc(=O)[nH][nH]1)c1ccccc1Br | 5.92 |  |
| CN(Cc1cc(=O)[nH][nH]1)c1ccc(Cl)c(Cl)c1 | 6.38 |  |
| CN1N=C(CN(C)c2cc(Cl)cc(Cl)c2)C(C)(C)C1=O | < 4.49 |  |
| O=c1cc(COc2cc(Cl)cc(Cl)c2)[nH][nH]1 | 6.40 | t1/2 [4]: 111 min; half-life [12]: 36 min; t1/2 [11]: 173 min |
| CN(Cc1cc(=O)[nH][nH]1)c1cc(Cl)cc(Cl)c1 | 6.24 | t1/2 [4]: > 180 min; Papp [5]: 2.2 ×10⁻⁶ cm/s; Ratio [6]: 3.5; Activity [13]: 100%; t1/2 [7]: > 180 min; Papp [8]: 7.6 ×10⁻⁶ cm/s; solubility [9]: >= 150 uM; t1/2 [10]: 25 min; t1/2 [11]: > 180 min |
| CCN(Cc1cc(=O)[nH][nH]1)c1cc(Cl)cc(Cl)c1 | 6.46 |  |
| O=c1cc(CN2CCc3ccccc32)[nH][nH]1 | 5.97 |  |
| O=c1cc(CN(c2ccccc2)c2cc(Cl)cc(Cl)c2)[nH][nH]1 | 5.88 |  |
| CN(Cc1cc(=O)[nH][nH]1)c1ccc(Cl)cc1Cl | 6.54 |  |
| CN(Cc1cc(=O)[nH][nH]1)c1ccc(Br)cc1 | 6.15 |  |
| CN(Cc1cc(=O)n(C)n1C)c1cc(Cl)cc(Cl)c1 | < 4.49 |  |
| CN(Cc1cc(=O)[nH][nH]1)c1ccccc1 | 6.12 |  |
| CN(Cc1cc(=O)n(Cc2ccccc2)[nH]1)c1cc(Cl)cc(Cl)c1 | 6.31 |  |
